The text below walks through data of paper PMC6287472 (International Journal for Parasitology: Drugs and Drug …, 2018).

Assay [1] concerns the target T1, Sm.5HTRL (Schistosoma mansoni, UniProt A0A173FEI8).
T1 sequence (A0A173FEI8 1-547): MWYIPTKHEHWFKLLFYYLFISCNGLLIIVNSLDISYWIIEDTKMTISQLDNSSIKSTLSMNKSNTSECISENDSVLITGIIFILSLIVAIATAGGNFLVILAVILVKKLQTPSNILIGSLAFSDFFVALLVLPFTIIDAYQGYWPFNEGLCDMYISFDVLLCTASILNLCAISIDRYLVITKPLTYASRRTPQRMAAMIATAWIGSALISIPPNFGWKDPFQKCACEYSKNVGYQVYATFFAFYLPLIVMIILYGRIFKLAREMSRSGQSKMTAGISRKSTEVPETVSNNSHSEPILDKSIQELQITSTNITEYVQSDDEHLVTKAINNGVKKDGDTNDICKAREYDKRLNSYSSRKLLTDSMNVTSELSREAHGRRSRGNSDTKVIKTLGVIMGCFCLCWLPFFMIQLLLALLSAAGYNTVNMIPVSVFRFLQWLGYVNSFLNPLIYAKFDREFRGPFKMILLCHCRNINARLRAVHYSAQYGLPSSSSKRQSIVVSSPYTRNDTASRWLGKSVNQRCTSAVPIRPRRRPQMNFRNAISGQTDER
Briefly: Sm.5HTRL cAMP luminescence. The conditions noted are these: for Emax: read-out: Sm.5HTRL Emax (normalized to 5-HT). The format is cell-based. The gist of the method: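 HEK-293 cells stably carrying the GloSensor-22F cAMP reporter and codon-optimised Sm.5HTRL (pcDNA3.1), selected with hygromycin (200 μg/mL) and G418 (400 μg/mL), plated 2.5x10^4 cells/well the day before. Assay buffer was HBSS/HEPES (20 mM, pH 7.4), 0.1% BSA, D-luciferin 1 mg/mL. Cells were equilibrated 1 h at room temperature, then IBMX 200 μM for 30 min. Luminescence was read 45 min after test compound; Emax was taken relative to 5-HT.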

Assay [2] concerns the target T1, Sm.5HTRL. Description: Sm.5HTRL cAMP luminescence. It is filed as cell-based. The conditions noted are these: for antagonist activity at Sm.5HTRL (in words): inhibition of 5-HT response, test compound up to 50 μM. In a few lines: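 Sm.5HTRL/GloSensor-22F stable HEK-293 cells, 2.5x10^4/well, in HBSS/HEPES (20 mM, pH 7.4), 0.1% BSA, 1 mg/mL D-luciferin. After 1 h at room temperature, IBMX 200 μM was added for 30 min. Test compound was added and read 45 min, then 500 nM serotonin was added and luminescence read another 45 min. IC50 came from concentration-inhibition curves; Ki was estimated by Cheng-Prusoff.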

The subject of assay [3] is adult S. mansoni. Description: Adult schistosome mobility assay, antagonist. Also noted: species or system Schistosoma mansoni. The conditions noted are these: for inhibition of 5-HT evoked movement (in words): concentrations as high as 50 μM, serotonin 200 μM; for concentration inhibiting 5-HT evoked movement: 1 h incubation, then serotonin 200 μM. In a few lines: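 Adult worms were recovered 49 days after cercarial infection of female Swiss Webster mice (NMRI strain parasite). They were kept overnight at 37 °C/5% CO2 in RPMI 1640 with HEPES 25 mM, 5% heat-inactivated FBS and pen-strep. Males (4–5/well) were incubated 1 h in test compound, then serotonin 200 μM was added. One-minute videos at 4 frames/s were analysed for movement; mean ± standard error, ≥3 independent experiments.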

Assay [4] addresses T1, Sm.5HTRL. The note with it: ref Chan et al., cited from earlier work.
Assay [5] relates to adult S. mansoni. Briefly: Adult schistosome mobility assay, agonist. Also on record: species or system Schistosoma mansoni. The note with it: adult male worms ex vivo; for increase in worm movement: 5 min incubation. The gist of the method: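 Adult worms came from female Swiss Webster mice 49 days after infection with NMRI-strain cercariae. They were washed in RPMI 1640 with HEPES 25 mM, 5% heat-inactivated FBS and pen-strep, then cultured overnight at 37 °C/5% CO2. Males (4–5/well, 3 mL) were exposed to test compound for 5 min. Movement was filmed for 1 min at 4 frames/s and quantified by image analysis; mean ± standard error, ≥3 independent experiments.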

Assay [6] concerns HEK-293 cells expressing the GloSensor-22F reporter alone. Briefly: Counter-screen on parental GloSensor-22F cell line lacking Sm.5HTRL. The note with it: agonists at 10 μM. The format is cell-based. In a few lines: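 Counter-screen used HEK-293 cells stably expressing the GloSensor-22F cAMP reporter without Sm.5HTRL, plated 2.5x10^4 cells/well the day before. Assay buffer was HBSS/HEPES (20 mM, pH 7.4), 0.1% BSA, 1 mg/mL D-luciferin. Cells were equilibrated 1 h at room temperature, then IBMX 200 μM added for 30 min. Test compound was added and luminescence read for 45 min.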

Assay [7] relates to mammalian 5-HT7 receptors. The conditions noted are these: cited from earlier work.
Assay [8] concerns human 5-HT7 receptor. The note with it: ref Plassat et al., 1993; cited from earlier work.
The subject of assay [9] is adult S. mansoni. The conditions noted are these: previous work; ref Chan et al., 2016c; cited from earlier work.
The mark [10] stands for this setting: pKi, estimated using the Cheng-Prusoff equation, inhibition of 500 nM 5-HT.
[11] abbreviates: ref Bard et al., 1993, Shen et al.

Entries after “also recorded” stand apart in the source; their conditions may differ. Counter-ions that a name gives are not always drawn. Like-named read-outs stand apart in the source and are kept apart here.

Broadly, the EC50 is the midpoint of the concentration-response curve. A lower EC50 goes with higher potency in that assay. What is called Emax is the greatest response seen or fitted, relative to the assay's reference. Consider `CN(C)CCc1c[nH]c2ccc(O)cc12` [Bufotenine], for which, in assay [1], the EC50 was 2.4 ± 0.2 µM and the Emax came to 99 ± 34%.
With `COc1cc2c(cc1OC)[C@H]1Cc3ccc(OC)c(OC)c3CN1CC2` [D-Rotundine], in assay [2], the “antagonist activity at Sm.5HTRL (in words)” value (from here on “antagonist activity”) is “inactive”. Also, the “inhibition of 5-HT evoked movement (in words)” value in [3] is “no inhibition”.
Take `COc1cc2c(cc1OC)-c1cc3ccc(OC)c(OC)c3c[n+]1CC2` [Palmatine]: in [2], the “antagonist activity” value was “inactive”. Besides, the “inhibition of 5-HT evoked movement (in words)” value in assay [3] is listed as “no inhibition”.
As to `COc1ccc(C(=O)c2nccc3cc(OC)c(OC)cc23)cc1OC` [Papaveraldine], the “antagonist activity” value in [2] is given as “None of these showed any inhibition”.
On to `COc1cc2c(cc1OC)[C@@H]1Cc3ccc(OC)c(OC)c3CN1CC2` [L-Rotundine], for which the “antagonist activity” value in assay [2] is “active”. Also, in [3], the “concentration inhibiting 5-HT evoked movement” value was no less than 1 µM.
Regarding `CC1CCN(CC[C@H]2CCCN2S(=O)(=O)c2cccc(O)c2)CC1` [SB-269970], the “activity at Sm.5HTRL (in words)” value in assay [4] (2016c) was “inactive”.
Take `NCCc1c[nH]c2ccc(Br)cc12` [5-Bromotryptamine]: the “agonist activity at Sm.5HTRL (in words)” value in assay [1] was “partial agonist activity”.
`COc1cc2cc3c4c(cc(OC)c(OC)c4c2cc1OC)CCN3C` [Dehydroglaucine]: the “antagonist activity” value in assay [2] was “inactive”.
The term Ki denotes a measure of affinity in units of concentration, obtained from inhibition or displacement. For the compound `COc1cc2c3c(c1OC)-c1ccccc1C[C@H]3N(C)CC2` [L-Nuciferine], in [2], the “antagonist activity” value is on record as “potent antagonists”. Moreover, the Ki in [2] (setting [10]) is 0.0794 µM. Further, in assay [4] (2016a), the “activity at Sm.5HTRL (in words)” value is “potent antagonists; also recorded: Sm.5HTRL antagonists”.
On to `COc1cc2c3c(c1OC)-c1cc4c(cc1CC3N(C)CC2)OCO4` (stereo not drawn) [nantenine], for which the “antagonist activity” value in assay [2] is “potent antagonists”.
On to `NCCc1c[nH]c2ccc(O)cc12` [Serotonin], for which a half-maximal response in assay [1] (EC50) required 0.094 ± 0.018 µM. Also, the “increase in worm movement” value in assay [5] is on record as 224 ± 17%. In addition, the “activity in cells expressing the GloSensor-22F reporter alone (in words)” value in [6] is recorded as “not observed”.
Regarding `Cc1ccc2[nH]cc(CCN)c2c1` [5-methyltryptamine], the “agonist activity at Sm.5HTRL (in words)” value in assay [1] is “partial agonist activity”. Moreover, in assay [5], the “effect on worm movement (in words)” value is listed as “stimulated movement, but only at high concentrations in the hundreds of micromolar”.
Consider `COc1ccc2[nH]cc(CCN(C)C)c2c1` [5-MeO-DMT, 5-methoxy-N,N-dimethyltryptamine], for which the “agonist activity at Sm.5HTRL (in words)” value in assay [1] is “inactive”.
For the compound `COc1cc2c(cc1OC)CN1CCc3cc(OC)c(OC)cc3[C@@H]1C2` [d-Xylopinine], the “antagonist activity” value in assay [2] is listed as “decreased potency”. Moreover, the “times less potent than rotundine at Sm.5HTRL” value in assay [2] (relative to rotundine) is reported as roughly 10.
Regarding `COc1cc2c3c(cc4ccccc4c3c1OC)N(C)CC2` [dehydronuciferine], the “antagonist activity” value in assay [2] was “inactive”.
The same measure, in the same setting: in the case of `COc1ccc(CC2c3cc(OC)c(OC)cc3CCN2C)cc1OC` (stereo not drawn) [Laudanosine] it was “None of these showed any inhibition”.
Regarding `C=CCN(CC=C)CCc1c[nH]c2ccc(OC)cc12` [5-MeO-DALT, N,N-diallyl-5-methoxytryptamine], in assay [1], the “agonist activity at Sm.5HTRL (in words)” value was “inactive”.
`c1cc2c(c3c1CC1c4cc5c(cc4CCN1C3)OCO5)OCO2` (stereo not drawn) [Tetrahydrocoptisine]: the entries for the “antagonist activity” value in assay [2] and in assay [2] (listed as tetrahydrocopsitine) were “loss of activity” and “inactive”, respectively.
Turning to `CNCCc1c[nH]c2ccc(O)cc12` [N-methylserotonin], in [1], the EC50 was 0.154 ± 0.011 µM and the Emax is 113 ± 28%. Moreover, in assay [5], the “effect on worm movement (in words)” value is given as “full agonist” and the “increase in worm movement” value is recorded as 252 ± 9%. For the same compound, in assay [7] (ref Powell et al., 2008), the “activity at mammalian 5-HT7 receptors (in words)” value was “full agonist”.
Regarding `CNCCc1c[nH]c2ccccc12` [N-Methyltryptamine], the “agonist activity at Sm.5HTRL (in words)” value in assay [1] is “inactive”.
On to `COc1ccc2[nH]cc(CCN)c2c1` [5-methoxytryptamine], for which the “agonist activity at Sm.5HTRL (in words)” value in assay [1] (listed as 5-MeOT) was “inactive; also recorded: did not potently activate”. Further, the “effect on worm movement (in words)” value is on record as “stimulated movement” in assay [5] and “potently stimulated movement” in assay [5] (listed as 5-MeOT). Besides, the “activity at mammalian 5-HT7 receptors (in words)” value in assay [7] (setting [11]) is recorded as “potent full agonists”. Moreover, in assay [8], the “activity at human 5-HT7 receptor (in words)” value is reported as “full agonists”.
For `COc1cc2c(cc1OC)C1Cc3ccc(OC)c(OC)c3CN1CC2` (stereo not drawn) [D,L Rotundine], the Ki in assay [2] was 0.0631 µM. The “activity at Sm.5HTRL (in words)” value in assay [4] (2016c, listed as D/L-rotundine) was “antagonist”; in assay [4] (2016c, listed as rotundine), “potent antagonists”. For the same compound, in assay [9], the “effect on movement of adult worms (in words)” value is “inhibited movement of adult worms”.
For the compound `CN(C)CCc1c[nH]c2ccccc12` [DMT, N,N-Dimethyltryptamine], the “agonist activity at Sm.5HTRL (in words)” value in [1] was “inactive”. Further, in assay [5], the “effect on worm movement (in words)” value was “no effect on worm movement”.
Regarding `COc1ccc(Cc2nccc3cc(OC)c(OC)cc23)cc1OC` [Papaverine], the “antagonist activity” value in [2] is “None of these showed any inhibition”.
For `COc1cc2c(cc1O)C[C@H]1c3c(cc(O)c(OC)c3-2)CCN1C` [Boldine], the “antagonist activity” value in assay [2] is reported as “potent antagonists”. For the same compound, the “activity at Sm.5HTRL (in words)” value in assay [4] (2016a) is reported as “Sm.5HTRL antagonists”.
As to `NCCc1c[nH]c2ccccc12` [Tryptamine], the “agonist activity at Sm.5HTRL (in words)” value in assay [1] is recorded as “negligible activity”.
Regarding `COc1cc2c(cc1OC)-c1c(OC)c(OC)cc3c1[C@H](C2)N(C)CC3` [D-glaucine], the “antagonist activity” value in assay [2] is “potent antagonists”. The Ki in [2] (setting [10]) was 0.158 µM. The “activity at Sm.5HTRL (in words)” value in assay [4] (2016a) was “Sm.5HTRL antagonists”.
Consider `CCCN1CCc2cccc3c2[C@H]1Cc1ccc2c(c1-3)OCO2` [(-)-MDO-NPA hydrochloride], for which, in [2] (setting [10]), the Ki is 0.1 µM.
Take `COc1ccc2c(c1OC)CN1CCc3cc4c(cc3[C@@H]1C2)OCO4` [Canadine]: the “antagonist activity” value in assay [2] is “loss of activity; also recorded: inactive”.
With `COc1cc2c3c(c1O)-c1ccccc1CC3N(C)CC2` (stereo not drawn) [compound 785177], the “concentration inhibiting 5-HT evoked movement” value in assay [3] fell in the range of 1 to 10 µM.
Take `NCCc1c[nH]c2ccc(C(N)=O)cc12` [5-Carboxamidotryptamine]: the “agonist activity at Sm.5HTRL (in words)” value in [1] (listed as 5-CT) is “inactive”. Besides, the “effect on worm movement (in words)” value in [5] is given as “did not stimulate movement”. The “activity at mammalian 5-HT7 receptors (in words)” value in assay [7] (setting [11]) is “potent full agonists”. In addition, the “activity at human 5-HT7 receptor (in words)” value in assay [8] was “full agonists”.
